Results on six compounds are retold here after ChEMBL document CHEMBL1131153, “Metabolites of the angiotensin II antagonist tasosartan: the importance of a second acidic group” (J Med Chem, 1998).

Structures are written as SMILES.

Assay [1] concerns Rattus norvegicus. The assay is described as follows: Compound was evaluated for maximum decrease in mean arterial pressure after an intravenous dose of 1.0 mg/kg in rats. The class given is functional, Artery. In a few lines: (§1)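 Renal hypertension produced in 150 g Sprague-Dawley rats by clipping the left renal artery (silver wire, 0.2 mm ID), used after 4–7 weeks. Right carotid cannulated under pentobarbital (50 mg/kg ip) with saline infusion at 5 µL/min. Intravenous dosing, then MAP and heart rate monitored over 24 h. Maximum MAP decrease reported as mean ± SE versus vehicle-treated rats.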

The test system of assay [2] is Rattus norvegicus. The assay is described as follows: Compound was evaluated for maximum decrease in mean arterial pressure after an intragastric dose of 0.1 mg/kg in rats. It counts as functional, Artery. In outline:
(§2)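 Goldblatt 2K-1C model: Sprague-Dawley rats (150 g) under pentobarbital (50 mg/kg ip) had the left renal artery clipped with a silver wire (0.2 mm internal diameter). Hypertension developed over 4–7 weeks, then the right carotid was cannulated under pentobarbital and saline infused at 5 µL/min. Dosing by gastric gavage in 0.5% methyl cellulose, 5 mL/kg. MAP recorded for 24 h; maximum fall reported, mean ± SE, 6–12 rats/group.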

The subject of assay [3] is Rattus norvegicus. The assay is described as follows: Compound was evaluated for maximum decrease in mean arterial pressure after an intragastric dose of 1.0 mg/kg in rats. The class given is functional, Artery. In outline:
as §2

The test system of assay [4] is Rattus norvegicus. As to the kind of experiment: Compound was evaluated for maximum decrease in mean arterial pressure after an intravenous dose of 3.0 mg/kg in rats. It counts as functional, Artery. In a few lines:
as §1

For assay [5], the system named is Rattus norvegicus. The assay is described as follows: Compound was evaluated for maximum decrease in mean arterial pressure after an intragastric dose of 10.0 mg/kg in rats. It counts as functional, Artery. In outline:
as §2

The subject of assay [6] is Rattus norvegicus. As to the kind of experiment: Compound was evaluated for maximum decrease in mean arterial pressure after an intragastric dose of 30.0 mg/kg in rats. It counts as functional, Artery. In a few lines:
as §2

Assay [7] concerns Rattus norvegicus. The assay is described as follows: Compound was evaluated for maximum decrease in mean arterial pressure after an intragastric dose of 0.3 mg/kg in rats. It counts as functional, Artery. In outline: as §2
The subject of assay [8] is Rattus norvegicus. As to the kind of experiment: Compound was evaluated for maximum decrease in mean arterial pressure after an intragastric dose of 3.0 mg/kg in rats. The class given is functional, Artery. In a few lines: as §2
The subject of assay [9] is Rattus norvegicus. The assay is described as follows: Compound was evaluated for maximum decrease in mean arterial pressure after an intravenous dose of 0.1 mg/kg in rats. The class given is functional, Artery. In outline:
as §1

Assay [10] concerns the target T1, Angiotensin II receptor (AT-1) type-1 (Rattus norvegicus, UniProt P29089+P25095).
T1 sequence (P29089 whole entry): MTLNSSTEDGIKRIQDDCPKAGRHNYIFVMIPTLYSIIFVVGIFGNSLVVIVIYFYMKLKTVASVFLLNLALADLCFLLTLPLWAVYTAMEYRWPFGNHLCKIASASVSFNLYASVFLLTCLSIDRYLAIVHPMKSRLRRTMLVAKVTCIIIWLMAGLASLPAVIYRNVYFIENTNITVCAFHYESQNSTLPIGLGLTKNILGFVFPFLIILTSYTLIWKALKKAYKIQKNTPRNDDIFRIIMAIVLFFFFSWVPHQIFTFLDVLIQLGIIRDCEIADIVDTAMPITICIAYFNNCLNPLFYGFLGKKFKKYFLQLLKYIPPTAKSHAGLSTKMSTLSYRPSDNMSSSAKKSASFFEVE
T1 sequence (P25095 whole entry): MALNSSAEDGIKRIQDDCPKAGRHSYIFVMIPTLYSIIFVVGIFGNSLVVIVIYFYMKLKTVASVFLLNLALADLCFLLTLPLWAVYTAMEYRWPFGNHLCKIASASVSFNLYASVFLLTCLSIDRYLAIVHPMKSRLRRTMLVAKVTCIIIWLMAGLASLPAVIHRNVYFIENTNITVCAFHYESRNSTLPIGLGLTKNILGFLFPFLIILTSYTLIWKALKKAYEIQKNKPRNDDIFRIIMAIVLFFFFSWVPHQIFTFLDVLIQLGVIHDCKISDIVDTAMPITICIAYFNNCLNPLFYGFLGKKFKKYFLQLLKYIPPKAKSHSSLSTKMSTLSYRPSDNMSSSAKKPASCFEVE
The assay is described as follows: Compound was evaluated for the in vitro inhibition of specific binding of [125I]-A II to Angiotensin II receptor, type 1 from rat adrenal membranes. The class given is cell membranes, Membrane.

The target of assay [11] is Angiotensin II receptor (AT-1) type-1 (Rattus norvegicus) (UniProt P29089+P25095). As to the kind of experiment: Compound was evaluated for the in vitro inhibition of specific binding of [125I]-A II to Angiotensin II receptor, type 1 in rat liver membrane at 100 nM.
Assay [12] deals with Rattus norvegicus. As to the kind of experiment: Compound was evaluated for maximum decrease in mean arterial pressure after an intravenous dose of 10.0 mg/kg in rats. The class given is functional, Artery. In outline: as §1
The subject of assay [13] is Rattus norvegicus. The assay is described as follows: Compound was evaluated for maximum decrease in mean arterial pressure after an intravenous dose of 0.03 mg/kg in rats. It counts as functional, Artery. In a few lines: as §1
Assay [14] relates to Rattus norvegicus. The assay is described as follows: Compound was evaluated for maximum decrease in mean arterial pressure after an intravenous dose of 0.10 mg/kg in rats. It counts as functional, Artery. As to conditions: dose 0.1 mg/kg. In outline: as §1

With `Cc1nc(C)c2c(n1)N(Cc1ccc(-c3ccccc3-c3nnn[nH]3)cc1)C(=O)CC2` [TASOSARTAN], the MAP in assay [1] worked out at 53 mmHg; in [2], 6 mmHg; in assay [3], 71 mmHg; in assay [4], 54 mmHg; in [5], 81 mmHg; in [6], 80 mmHg. For the same compound, the MAP was 45 mmHg in [7], 76 mmHg in [8] and 37 mmHg in assay [9]. This compound also returned a half-inhibitory concentration (IC50) in assay [10] of 1.2 nM.

In the case of `Cc1nc(C)c2c(n1)N(Cc1ccc(-c3ccccc3-c3nnn(C4OC(C(=O)O)C(O)C(O)C4O)n3)cc1)C(=O)CC2` (centres undefined), the inhibition in assay [11] worked out at 3.5%.

In [10], `Cc1nc(C)c2ccc(=O)n(Cc3ccc(-c4ccccc4-c4nn[nH]n4)cc3)c2n1` registered a concentration for half-maximal inhibition (IC50) of 6.5 nM.

Consider `Cc1nc(C)c2c(n1)N(Cc1ccc(-c3ccccc3-c3nn[nH]n3)cc1)C(=O)CC2O` (centres undefined), for which the MAP in assay [1] stood at 51 mmHg; in assay [3], 55 mmHg; in assay [4], 47 mmHg; in assay [5] it was 71 mmHg; in assay [8], 54 mmHg; in [12] it was 41 mmHg.

Consider `Cc1nc(CO)nc2c1c(O)cc(=O)n2Cc1ccc(-c2ccccc2-c2nn[nH]n2)cc1`, for which the IC50 in assay [10] was determined as 0.41 nM.

Regarding `Cc1nc(C)c2c(O)cc(=O)n(Cc3ccc(-c4ccccc4-c4nn[nH]n4)cc3)c2n1` [ENOLTASOSARTAN], the MAP turned out to be 34 mmHg in [13], 66 mmHg in assay [5], 39 mmHg in [8] and 67 mmHg in [14]. This compound also showed a half-maximal inhibitory concentration (IC50) in [10] of 0.17 nM.

Usually IC50 stands for the concentration that inhibits the measured activity by half. Read a low IC50 as inhibition by little substance. The inhibition is the share of the control response that was lost under treatment.
